Bioassay records deposited in PubChem by several laboratories.
The list is not random: actives were taken first. Their share in the collection is about 4.3%.
Hep lipid drop: hepatic lipid droplet formation modulation; AML12 mouse hepatocytes, oleate lipid droplets, BODIPY imaging; inhibition, % at 6.5 µM; actives 0.4% (n = 240,000); AID 1656;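 active = lipid droplet intensity inhibited by at least 50%, with more than 500 cells counted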
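Material – mouse AML12 hepatocyte cell line, fixed after treatment · Compound dosing – one dose, 6.5 µM compound · Times – compound with oleate, overnight · Measured by – Image-based BODIPY and DAPI two-channel analysis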
Yeast superoxide: yeast age-related superoxide inhibition as caloric restriction mimetic; superoxide response (% of plate mean), % at 10 µM; actives 0.18% (n = 330,000); S. cerevisiae aged cells, superoxide DHE fluorescence; hits give low values;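 active = superoxide response under a set limit, about three screen SD below normal, cut at about 65% in these data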;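 also: yeast aged for seven days with compound at 30 °C before DHE staining; 100% = average MFI of all compound-treated wells on the plate with controls excluded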
AHR act: human AHR activation; P35869; AHR-responsive luciferase reporter cells, luminescence; activation, % at 5 µM; actives 2.5% (n = 320,000); AID 2796; in the data active = activation above about 47%;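 also: 0% = vehicle wells and 100% = reference agonist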
Target sequence (P35869 whole entry, looked up): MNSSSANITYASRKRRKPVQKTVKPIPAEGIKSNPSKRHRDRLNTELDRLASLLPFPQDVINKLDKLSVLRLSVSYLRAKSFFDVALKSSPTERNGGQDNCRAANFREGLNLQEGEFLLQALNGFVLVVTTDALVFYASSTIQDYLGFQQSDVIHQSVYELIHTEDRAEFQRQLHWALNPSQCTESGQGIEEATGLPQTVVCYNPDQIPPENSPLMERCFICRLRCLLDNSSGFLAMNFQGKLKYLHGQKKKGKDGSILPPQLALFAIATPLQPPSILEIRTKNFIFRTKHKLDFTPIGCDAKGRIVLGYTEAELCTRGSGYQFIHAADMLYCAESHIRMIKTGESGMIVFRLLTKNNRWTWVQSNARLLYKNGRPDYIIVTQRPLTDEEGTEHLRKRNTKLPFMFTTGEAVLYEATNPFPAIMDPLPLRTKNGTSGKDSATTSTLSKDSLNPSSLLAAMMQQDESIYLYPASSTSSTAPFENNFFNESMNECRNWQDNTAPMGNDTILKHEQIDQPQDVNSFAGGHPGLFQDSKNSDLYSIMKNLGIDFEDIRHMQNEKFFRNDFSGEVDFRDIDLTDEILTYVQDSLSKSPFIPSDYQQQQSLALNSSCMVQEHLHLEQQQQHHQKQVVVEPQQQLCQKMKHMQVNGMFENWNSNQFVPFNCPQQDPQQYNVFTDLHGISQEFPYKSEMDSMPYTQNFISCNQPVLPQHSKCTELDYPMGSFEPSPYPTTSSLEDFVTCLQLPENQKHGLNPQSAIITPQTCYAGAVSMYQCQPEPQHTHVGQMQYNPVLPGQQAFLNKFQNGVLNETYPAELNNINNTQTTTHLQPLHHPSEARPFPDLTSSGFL
SR-BI uptake up: enhances SR-BI lipid uptake from DiI-HDL. actives 0.096% (n = 320,000). AID 504775. CHO ldlA[mSR-BI] cells, DiI-HDL uptake fluorescence, 3 h; 100 = double the neutral-control signal. activation, % at 12.5 µM;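 active = mean replicate activation of at least 60% and every replicate at or above 60%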;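 also: 0% = median plate neutral-control signal and 100% = twice that signal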
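material = CHO ldlA[mSR-BI] cells | medium = Ham's F12 with 0.5% BSA, HEPES 25 mM, pH 7.4 | reagent = fluorescent DiI-HDL, 10 µg/mL final | compound dosing = single-point compound dose | incubation = 3 h, 37 °C | measured by = bottom-read fluorescence, 550/595 nm | measure = HDL uptake via cellular fluorescence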
SMARCA2 activ: SMARCA2 function activation, primary screen; AID 652017; actives 1% (n = 370,000); activation, % at 9.1 µM; MG213 cells, MMTV-luciferase reporter, dexamethasone, overnight; in the data active = activation above about 7.8%;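 also: 0% = vehicle wells and 100% = reference activator wells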
SR-BI DiI inh: blocks mouse SR-BI lipid uptake from DiI-HDL; AID 488896; actives 0.96% (n = 320,000); inhibition, % at 12.5 µM; ldlA[mSR-BI] CHO cells, DiI-HDL uptake fluorescence, 3 h;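 active = mean replicate inhibition of at least 70% and a set share of replicates each scoring 70 or more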;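 also: 0% = median of neutral control wells and 100% = median of positive control wells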
Hep lipid conf: hepatic lipid droplet formation inhibition, confirmed | actives 65% (n = 870) | AID 463183 | inhibition, % at 5.2 µM | shares compounds with Hep lipid drop | AML12 mouse hepatocytes, BODIPY lipid droplet imaging; droplets induced with 100 µM oleic acid;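 active = inhibition of lipid droplet metric at least 50%, with more than 300 cells in each of four replicates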;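 also: plate controls were DMSO with oleic acid for no effect and 5 µM Triacsin-C for full effect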
AML12 tox img: counter-screen for cytotoxicity in AML12 mouse hepatocytes; shares compounds with Hep lipid drop; DAPI nuclear morphology cytotoxicity imaging; hits give high values; cells fed 100 µM oleate overnight; z-score at 5 µM; actives 3% (n = 870); AID 463200; in the data active = z-score above about 6.3;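 also: compound exposure lasted overnight at 37 °C before fixation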
AML12 tox conf: confirmation of cytotoxicity in AML12 mouse hepatocytes; shares compounds with Hep lipid drop; AML12 mouse hepatocyte viability, ATP luminescence; cells loaded with 100 µM oleic acid; cytotoxicity, % at 50 µM; 530 tested, under 10 active;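 active = cytotoxicity above 50% in each of four replicates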;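 also: compound exposure lasted overnight at 37 °C before the ATP read; 0% = DMSO-treated cells and 100% = wells with no cells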
* marks the source's active call; other numbers are inactive results; ? = inconclusive; nt = not tested or not shown.

SMILES | Hep lipid drop | Yeast superoxide | AHR act | SR-BI uptake up | SMARCA2 activ | SR-BI DiI inh | Hep lipid conf | AML12 tox img | AML12 tox conf
Cc1ccc(S(=O)(=O)N2CCCCC2)cc1C(=O)NCCC1=CCCCC1 | nt | 96 | 0 | 11 | 1 | -11 | nt | nt | nt
O=C(NCc1ccco1)c1ccc(Cn2c(=O)c3ccccc3n(Cc3ccc(Cl)cc3)c2=O)cc1 | 56* | 98 | 5 | -24 | 0 | 24 | 48 | -0.48 | nt
N/C(=N/O)c1nc(N2CCCC2)nc(N(c2ccccc2)c2ccccc2)n1 | 65* | 99 | 0 | 0 | -2 | 0 | 107* | -0.9 | 8
O=[N+]([O-])c1ccc(-[n+]2nc(-c3ccccc3)nn2-c2ccccc2)cc1 | 87* | 102 | -1 | 16 | -1 | -16 | 115* | -0.74 | 12
O=C(Nc1cccc(Cl)c1)c1cnccn1 | 0 | 98 | 1 | 3 | 3 | -3 | nt | nt | nt
O=C(NCCc1cccnc1)c1cc(COc2ccc(F)cc2F)on1 | 95* | 91 | 11 | 8 | 1 | -8 | 35 | -0.62 | nt
COc1cc2ncnc(NCc3cccs3)c2cc1OC | 52* | 94 | 7 | 16 | -3 | -16 | 62* | 15* | nt
O=c1[nH]cnc2nn(C3OC(CO)C(O)C3O)nc12 (configuration not stated) | nt | nt | nt | nt | -2 | nt | nt | nt | nt
Cc1cc(CN(C)C(=O)CCc2nnc(Cc3cccc(C(F)(F)F)c3)o2)on1 | -10 | 92 | 1 | -9 | 7 | 9 | nt | nt | nt
CN(C)[C@@H]1CCN(c2ccc3c(c2)OCCCN(C2CC2)S3(=O)=O)C1 | nt | nt | nt | nt | 0 | nt | nt | nt | nt
COC(=O)c1cc2c(ccn2-c2ccc(F)cc2)n1CC(=O)N1CCN(C(=O)c2ccco2)CC1 | -1 | 99 | 0 | -71 | 1 | ? | nt | nt | nt
COc1ccc(CCNC(=O)Cc2cccc(C(F)(F)F)c2)cc1OC | 64* | 92 | 1 | 3 | 0 | -3 | 84* | -1.3 | 12
CCC(C)(C)NC(=O)C(c1ccc(OC)cc1)N(Cc1cccs1)C(=O)CCC(=O)Nc1cc(C)on1 (configuration not stated) | 78* | 92 | 8 | 10 | -3 | -10 | 102* | 0.51 | 12
C=CCOC(=O)N[C@H](c1ccc2ccccc2c1)[C@H](C)/C=C/CC(=O)OC | nt | nt | nt | nt | -3 | nt | nt | nt | nt
O=C(Cc1nc2ccccc2[nH]1)N/N=C/c1ccccc1 | -4 | 98 | 11 | 17 | 0 | -17 | nt | nt | nt
CCOC(=O)[C@@]12CCCC3=C1N(CCC3)C(=O)[C@H]2CC(=O)NCc1cccs1 | nt | nt | nt | nt | -2 | nt | nt | nt | nt
COc1ccc(CC(=O)Nn2c(-c3ccccc3)nc3ccccc3c2=O)cc1 | 56* | 91 | 6 | 39 | 0 | -39 | 91* | -0.43 | nt
O=[N+]([O-])c1cc(Cl)ccc1N1CCN(c2cccc(C(F)(F)F)c2)CC1 | 64* | 90 | 0 | -47 | -3 | 47 | 94* | 0.54 | 0
O=C1CC(N2CCCC2)=NC(=O)N1c1ccc(Br)cc1 | nt | nt | nt | nt | 2 | nt | nt | nt | nt
COc1ccccc1NS(=O)(=O)c1cc(NC(=O)c2cc3ccccc3oc2=O)ccc1C | 58* | 101 | -4 | 10 | 0 | -10 | 52 | -0.64 | nt
COCCCN1C(=O)[C@H](CC(=O)NCC2CCCCC2)[C@]2(C(=O)OC)CCCCC=C12 | nt | nt | nt | nt | -4 | nt | nt | nt | nt
Cc1ccc(NC(=O)CSc2nnc(C)c(=O)n2N)cc1Cl | 63* | 99 | 22 | 7 | -4 | -7 | 97* | -0.51 | 12
CSc1nc2ccccc2n1CC(=O)Nc1c(C)cccc1C | 55* | 104 | 4 | nt | 0 | -40 | 50 | 0.047 | nt
CCCCOc1ccc(C(=O)Nc2cc(C)c(OCC(=O)N3CCOCC3)c(C)c2)cc1 | 93* | 79 | -1 | -54 | 0 | 54 | 96* | 0.34 | 45
CC(=O)c1ccc(C(=O)Nc2sc3c(c2C(N)=O)CCN(Cc2ccccc2)C3)cc1 | 0 | 93 | 5 | -33 | 3 | 33 | nt | nt | nt
SMILES | Hep lipid drop | Yeast superoxide | AHR act | SR-BI uptake up | SMARCA2 activ | SR-BI DiI inh | Hep lipid conf | AML12 tox img | AML12 tox conf
CN1CCN(S(=O)(=O)c2ccc(Sc3nnnn3-c3ccccc3)c([N+](=O)[O-])c2)CC1 | -8 | 111 | 3 | 30 | 1 | -30 | nt | nt | nt
Cc1cc(C)nc(NCCO)n1 | 81* | 104 | 3 | -1 | -3 | 1 | 30 | -0.23 | nt
COc1ccc(C(C(=O)NC(C)(C)C)N(Cc2cccs2)C(=O)CCC(=O)Nc2cc(C)on2)cc1 (configuration not stated) | 107* | 95 | 4 | -19 | -2 | 19 | 88* | -0.52 | 7
CCCNC1=CC(=O)CC(C)(C)C1 | 57* | 74 | 0 | -22 | -4 | 22 | 27 | -0.44 | nt
Cc1cc(N2CCOCC2)n2nc(C)c(-c3ccccc3Cl)c2n1 | 78* | 101 | nt | 7 | 1 | -7 | 107* | -0.16 | 7
O=C(OC12CCCN(C1)/C(=C/c1cccnc1)C2)c1cccc(F)c1 (configuration not stated) | nt | nt | nt | nt | -3 | nt | nt | nt | nt
CCOc1ccc2c(c1)-c1c(ssc1=S)C(C)(C)N2C | 57* | 110 | 35 | -89 | 0 | 89* | 102* | 0.044 | 13
CCOc1ccc(CCNC(=O)Nc2ccccc2C)cc1OCC | 104* | 85 | 0 | -12 | -2 | 12 | 101* | 0.0074 | 7
CCn1cc(C(=O)NCc2ccc(Cl)cc2)c(=O)c2cc(S(=O)(=O)N(C)C)ccc21 | 62* | 85 | -1 | 39 | -2 | -39 | 45 | -0.85 | 19
CC1(C)CC(=O)C/C(=N/Nc2nc3ccccc3s2)C1 | 2 | 103 | 23 | nt | -6 | nt | nt | nt | nt
COCCn1cnc2c(c1=O)c1nc3ccccc3nc1n2/N=C/c1ccc(OC)c(OC)c1 | 53* | 104 | -3 | 31 | 0 | -31 | 5 | 0.69 | nt
CC(C)Oc1ccccc1/C=N/Nc1ccccc1[N+](=O)[O-] | 95* | 100 | 55* | -56 | 4 | 56 | 115* | 0.61 | nt
CC(=O)Nc1csc2ccccc12 | -7 | 95 | 9 | 29 | -3 | -29 | nt | nt | nt
COc1ccc(CCNC(=O)CN2C(=O)c3cccc4cccc(c34)C2=O)cc1OC | 56* | 90 | 4 | 19 | -2 | -19 | 92* | -0.014 | 4
COC(=O)[C@]12C[C@H](CC(=O)N3CCSCC3)C(=O)N(Cc3ccc(Cl)cc3Cl)C1=C[C@H](C(C)(C)C)O[C@@H]2C | nt | nt | nt | nt | -6 | nt | nt | nt | nt
CCOc1ccc(CCNC(=O)CCNS(=O)(=O)c2ccc(Br)cc2)cc1OCC | 75* | 104 | 7 | -25 | 1 | 25 | 98* | -0.36 | 15
